Fewer inactive variants are shown than the library holds.

In the RNAGym collection of RNA variant scans (doi:10.1126/science.aae0568) one finds yeast fitness data, which are given here for 167 variants.

B1: tRNA (parent)
chain: GUUCCGUUGGCGUAAUGGUAACGCGUCUCCCUCCUAAGGAGAAGACUGCGGGUUCGAGUCCCGUACGGAACG

Variants of B1 are the subject of this data set. Put plainly: yeast fitness relative to wild type (ratio to wild type); higher = fitter; tRNA-Arg(CCU), competitive growth, 37 C, YPD. The method, boiled down:
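A pool of Saccharomyces cerevisiae strains, each with a tRNA-Arg(CCU) gene variant at the native genomic locus, was competed in YPD at 37°C for 24 hours across six parallel replicates. The variants had been chemically synthesised at a 3% per-site mutation rate over 69 sites, and gene amplicons before and after competition were read by 100-nucleotide paired-end sequencing. Darwinian fitness relative to wild type rested on changes in genotype frequencies. Genotypes required ≥ 100 starting reads, and estimates < 0.5 were set to 0.5.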
As to C4U C66G, the yeast fitness is 0.75.

For C4U G10U C24U, the yeast fitness was determined as 0.625.

As to C4U G6A C49U, the yeast fitness turned out to be 0.706.

Turning to C4U C31U G67C, the yeast fitness stood at 0.598.

As for C4U G17C, the yeast fitness is 0.709.

As to C4U C49U C55A, the yeast fitness is at most 0.5.

As for C4U G6A A42C C66U, the yeast fitness was at most 0.5.

In the case of C4U C55A, the yeast fitness is 0.701.

For the variant C4U C55G, the yeast fitness was found to be 0.636.

With C4U G9A G68A, the yeast fitness is 0.968.

On to C4U G23C U26G A36C A37U A42C A45U C60U C66U A70G, for which the yeast fitness came to 0.634.

With C4U G6C A14U C24G C66U, the yeast fitness is at most 0.5.

As to C4U G9A C33G, the yeast fitness is 0.639.

Regarding C4U G25A G50C U54C, the yeast fitness was at most 0.5.

Consider C4U G10A C24U G67A, for which the yeast fitness amounted to 0.751.

In the case of C4U G39C G48C, the yeast fitness stood at 0.537.

C4U G39C: the yeast fitness came to 0.829.

As for C4U G39A, the yeast fitness stood at 0.982.

Take C4U U13C C30G G48U A70U: the yeast fitness is at most 0.5.

For C4U G56A U59C A65C A70G, the yeast fitness was at most 0.5.

C4U G18C C27U C33G A43C A70U: the yeast fitness was determined as 0.659.

In the case of C4U G18C A45U C49U, the yeast fitness is at most 0.5.

For C4U C60G G67A, the yeast fitness was at most 0.5.

With C4U G12C U28G U32C C62G, the yeast fitness was at most 0.5.

On to C4U G56A C60U, for which the yeast fitness was at most 0.5.

Take C4U G18A G23C C24G C46G A57G: the yeast fitness was at most 0.5.

Turning to C4U U7A A20G C24A G51A, the yeast fitness is at most 0.5.

As to C4U G9A A57G, the yeast fitness is 0.61.

For the variant C4U G10A G51C U59G, the yeast fitness is at most 0.5.

For C4U U8G A15U C62U, the yeast fitness is at most 0.5.

Consider C4U C34A G56A C60G, for which the yeast fitness is at most 0.5.

Turning to C4U C49U G58C, the yeast fitness is 0.782.

In the case of C4U U16A A20U U28C U35C G39C A42C G48A, the yeast fitness is at most 0.5.

For C4U U8A A14U A20C A36C A43C G58C C61A, the yeast fitness is at most 0.5.

On to C4U G10A C24U A69U, for which the yeast fitness worked out at 0.838.

On to C4U G10A C24U A69C, for which the yeast fitness is 0.769.

Consider C4U C46G A70C, for which the yeast fitness is 1.01.

As to C4U G23A C33G C49A U54G A65G, the yeast fitness is at most 0.5.

As for C4U U7A U8A, the yeast fitness was at most 0.5.

Regarding C4U G51C U59G, the yeast fitness stood at 0.557.

Take C4U G18C G38A A40C A65G: the yeast fitness was at most 0.5.

Turning to C4U G18C A21G A57C, the yeast fitness is at most 0.5.

C4U C33G C60G: the yeast fitness was at most 0.5.

In the case of C4U G25C G67A, the yeast fitness was 0.719.

Take C4U G6A A20C C60G A65U A69G: the yeast fitness was at most 0.5.

For C4U U7A C33G A42C, the yeast fitness is at most 0.5.

On to C4U G67A, for which the yeast fitness was found to be 0.904.

In the case of C4U U7A U8A A40U C61U, the yeast fitness was at most 0.5.

Consider C4U U16A A20G C49U C66U, for which the yeast fitness is at most 0.5.

For C4U U8C C29U A43U, the yeast fitness is at most 0.5.

For C4U C66U A69U, the yeast fitness is 0.677.

Regarding C4U C49U U64A, the yeast fitness was determined as 0.589.

As to C4U C55U C61U, the yeast fitness came to 0.673.

Regarding C4U G23C C29G C31G, the yeast fitness is at most 0.5.

Turning to C4U U13A A14U C29U A37G G67A, the yeast fitness was at most 0.5.

Take C4U G10A G12A A42U: the yeast fitness was at most 0.5.

As to C4U C66G A70U, the yeast fitness was 0.608.

Take C4U C31G C34G A43U G68C A69G: the yeast fitness is at most 0.5.

For the variant C4U G6A C31U C34U, the yeast fitness is at most 0.5.

As for C4U G17C C22U A37C, the yeast fitness is at most 0.5.

Take C4U G9A C11U C34A C55A A65C: the yeast fitness was at most 0.5.

Take C4U G10A C66U: the yeast fitness was 0.663.

For C4U G41C C55G, the yeast fitness came to 0.539.

Regarding C4U U7A U8A A65U, the yeast fitness was at most 0.5.

Take C4U U8C A20G A43C C49A C66A: the yeast fitness was at most 0.5.

For C4U G18C C46U C60G, the yeast fitness was at most 0.5.

For C4U U13C C66U A70C, the yeast fitness came to 0.618.

Regarding C4U G9A C27G U32A G52A, the yeast fitness is at most 0.5.

For the variant C4U G17A G18A C34U G56C, the yeast fitness was at most 0.5.

In the case of C4U C46G C55U, the yeast fitness stood at 0.576.

C4U G10A G23C C49A G68C: the yeast fitness is at most 0.5.

As for C4U G23C G39C G44A, the yeast fitness was at most 0.5.

For the variant C4U C60G A69C, the yeast fitness worked out at 0.52.

Take C4U G51C: the yeast fitness came out at 0.637.

As for C4U G51A, the yeast fitness came to 0.942.

For C4U G25A G41A G56C A65C, the yeast fitness was at most 0.5.

Consider C4U C33A C49U U54G, for which the yeast fitness was at most 0.5.

For C4U G48A C60G, the yeast fitness is at most 0.5.

As for C4U G6C A14U C24G G58C, the yeast fitness stood at 0.531.

Take C4U G38A G58C C66U: the yeast fitness was at most 0.5.

As for C4U G52A C60A, the yeast fitness was 0.823.

Regarding C4U G10C G48C G56C, the yeast fitness was at most 0.5.

With C4U G52A, the yeast fitness is 0.727.

As to C4U C31U A45C C46U, the yeast fitness was 1.01.

As for C4U U13G A36U, the yeast fitness amounted to 0.655.

Turning to C4U C61G C66U A69U, the yeast fitness is at most 0.5.

Turning to C4U G44A C46U A69C, the yeast fitness was 0.829.

Take C4U G10A G23C: the yeast fitness was at most 0.5.

For C4U C31U C55G A70C, the yeast fitness was at most 0.5.

As for C4U C46A G50A C61U C62U, the yeast fitness is 1.09.

Take C4U C55U A69U: the yeast fitness came to 0.745.

Regarding C4U G10C C24G C49U, the yeast fitness was at most 0.5.

For the variant C4U G12A A20G C22U C62U A65C, the yeast fitness is at most 0.5.

For C4U G18C G38A A40C, the yeast fitness is 0.545.

With C4U G12C A45C C49U, the yeast fitness is at most 0.5.

C4U G18C C49U C61A: the yeast fitness is at most 0.5.

For the variant C4U G10C G23A U26C A43G U53A, the yeast fitness was at most 0.5.

On to C4U G23A, for which the yeast fitness amounted to 0.783.

As to C4U C46U C62U, the yeast fitness came to 0.806.

Consider C4U G9C G18A C29G C31U U32C G50C, for which the yeast fitness was at most 0.5.

For the variant C4U G39C C49U, the yeast fitness was determined as 0.62.

With C4U G12A C27G C34A C49A C66U, the yeast fitness is at most 0.5.

Regarding C4U G10A C24U C62U, the yeast fitness is 0.723.

Regarding C4U G25A A70U, the yeast fitness is 0.77.

As to C4U G10A C24U C46G G58A, the yeast fitness was at most 0.5.

As to C4U G12A C24A C61U, the yeast fitness is 0.609.

On to C4U G52A U59A, for which the yeast fitness was 0.592.

Consider C4U C33A C61U, for which the yeast fitness amounted to 0.597.

Consider C4U G9A C29U, for which the yeast fitness turned out to be 0.567.

C4U C33A G41C C60U A65U A69U: the yeast fitness is at most 0.5.

With C4U G18C G51A C66A, the yeast fitness is at most 0.5.

Turning to C4U G18A A21C A65C, the yeast fitness was at most 0.5.

Consider C4U G39C G48C C62G, for which the yeast fitness came to 0.549.

Take C4U G10A C30U C49G G68A: the yeast fitness is 0.585.

Consider C4U U8A U13C C46A, for which the yeast fitness amounted to 0.619.

Take C4U G12C U64C: the yeast fitness came to 0.696.

Consider C4U G10C G23A G52A G58A, for which the yeast fitness was at most 0.5.

C4U G12C G51A A65C: the yeast fitness was at most 0.5.

Regarding C4U C55U U59G, the yeast fitness was found to be 0.587.

Turning to C4U G12A C27G C34A C49G, the yeast fitness was at most 0.5.

As for C4U G39C C60U, the yeast fitness was at most 0.5.

C4U U8G G12A U54G: the yeast fitness is at most 0.5.

Turning to C4U U16A, the yeast fitness worked out at 0.993.

On to C4U G6A G25A U32C, for which the yeast fitness was at most 0.5.

Consider C4U C31A, for which the yeast fitness is 0.827.

Turning to C4U C31G, the yeast fitness was determined as 0.868.

Turning to C4U C33G C34G G51C U54C, the yeast fitness turned out to be 0.561.

Regarding C4U G17A U19G A21G A43G G63A, the yeast fitness is at most 0.5.

In the case of C4U G52A C55U U64C, the yeast fitness is at most 0.5.

With C4U G23A U26A A45C, the yeast fitness was at most 0.5.

With C4U U7A A36U A45U A57G A70G, the yeast fitness is at most 0.5.

As for C4U C66U A70C, the yeast fitness amounted to 0.83.

Take C4U G12C C27U: the yeast fitness came out at 0.535.

Take C4U C33A: the yeast fitness turned out to be 0.724.

Regarding C4U G41C C66A, the yeast fitness was at most 0.5.

Turning to C4U G17A A37U U59C, the yeast fitness was at most 0.5.

Take C4U U13C C29G G38C: the yeast fitness is at most 0.5.

As to C4U U13G C49A C55U C60U C61U, the yeast fitness was at most 0.5.

For the variant C4U C49G A57C, the yeast fitness was at most 0.5.

With C4U C46U A70G, the yeast fitness was 0.772.

On to C4U U8A A20G C24A G52C, for which the yeast fitness was determined as 0.598.

With C4U C62A, the yeast fitness came to 0.85.

Turning to C4U C62U, the yeast fitness was found to be 0.992.

Turning to C4U C62G, the yeast fitness is 0.808.

On to C4U G25A G48C A57U, for which the yeast fitness was at most 0.5.

Turning to C4U G12A C27G C34A C49A C60G C61U, the yeast fitness was found to be 0.522.

Regarding C4U G10A C24U, the yeast fitness came out at 0.98.

For the variant C4U C34A C62U, the yeast fitness was 0.566.

C4U G10A C24U C61A: the yeast fitness came out at 0.623.

As for C4U U8A C30U U32G U35A C62U A69C, the yeast fitness is at most 0.5.

On to C4U G12C C46U G50A, for which the yeast fitness turned out to be 0.608.

Turning to C4U C31G A65U G67C, the yeast fitness was at most 0.5.

C4U G12C A20G U47A C49U A57U C61A: the yeast fitness is 0.572.

For C4U G10A C22U, the yeast fitness was at most 0.5.

Take C4U G41C A65G: the yeast fitness turned out to be 0.65.

Take C4U C31A A36G G44C: the yeast fitness was found to be 0.59.

In the case of C4U G63U, the yeast fitness was found to be 0.778.

In the case of C4U G10A C49A U53A G67A, the yeast fitness was at most 0.5.

As for C4U G39C U54C, the yeast fitness is at most 0.5.

Turning to C4U C49G A70G, the yeast fitness was 0.602.

As to C4U C46G G51A G52A, the yeast fitness is at most 0.5.

As to C4U C31G C55U G68C, the yeast fitness is at most 0.5.

As to C4U U13A A14U U32A G58C, the yeast fitness is at most 0.5.

As for C4U G18C C24U C61G, the yeast fitness was at most 0.5.

Take C4U U7C: the yeast fitness was determined as 1.08.

As to C4U G18C, the yeast fitness came to 0.651.

Regarding C4U G6C C30G C60U, the yeast fitness stood at 0.546.
